Reference: ChEMBL document CHEMBL3286341, “Novel, potent and selective 17β-hydroxysteroid dehydrogenase type 2 inhibitors as potential therapeutics for osteoporosis with dual human and mouse activities” (Eur J Med Chem, 2014)
Active and inactive are the calls of the source. The calls are words filed in the database; no cut-off is given here.

How the values were obtained:
[1] = biological target: T1, Estradiol 17-beta-dehydrogenase 2 (Mus musculus) (UniProt P51658); experiment: Inhibition of mouse liver 17beta-HSD2 microsomal fraction using tritiated estradiol as substrate assessed as formation of estrone at 1 uM by HPLC analysis relative to control
T1 sequence (whole entry): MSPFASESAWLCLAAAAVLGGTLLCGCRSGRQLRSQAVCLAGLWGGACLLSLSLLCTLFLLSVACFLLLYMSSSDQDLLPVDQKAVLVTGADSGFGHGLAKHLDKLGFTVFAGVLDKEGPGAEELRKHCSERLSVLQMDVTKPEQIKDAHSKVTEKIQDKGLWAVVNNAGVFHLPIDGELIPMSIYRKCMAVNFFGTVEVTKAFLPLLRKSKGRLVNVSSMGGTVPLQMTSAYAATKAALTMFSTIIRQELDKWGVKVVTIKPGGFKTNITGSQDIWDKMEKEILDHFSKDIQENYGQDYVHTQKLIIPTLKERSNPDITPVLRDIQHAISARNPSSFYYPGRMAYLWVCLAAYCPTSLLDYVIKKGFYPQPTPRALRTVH
How it was run: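 Mouse liver microsomes were used, following the same procedure as the human type 2 assay: tritiated E2 at 500 nM with NAD⁺, and E1 formation quantified after HPLC separation.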

Homo sapiens = species: Homo sapiens; experiment: Selectivity factor, ratio of IC50 for human placental 17beta-HSD1 cytosolic fraction to IC50 for placental 17beta-HSD2 microsomal fraction
How it was run: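 Selectivity factor calculated as IC50(h17β-HSD1)/IC50(h17β-HSD2), both IC50 values taken from the placental cytosolic and microsomal radiolabel HPLC assays.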

[2] = biological target: T2, 17-beta-hydroxysteroid dehydrogenase type 1 (Homo sapiens) (UniProt P14061); experiment: Inhibition of human placental 17beta-HSD1 cytosolic fraction using tritiated estrone as substrate assessed as formation of estradiol at 1 uM by HPLC analysis relative to control
T2 sequence (whole entry): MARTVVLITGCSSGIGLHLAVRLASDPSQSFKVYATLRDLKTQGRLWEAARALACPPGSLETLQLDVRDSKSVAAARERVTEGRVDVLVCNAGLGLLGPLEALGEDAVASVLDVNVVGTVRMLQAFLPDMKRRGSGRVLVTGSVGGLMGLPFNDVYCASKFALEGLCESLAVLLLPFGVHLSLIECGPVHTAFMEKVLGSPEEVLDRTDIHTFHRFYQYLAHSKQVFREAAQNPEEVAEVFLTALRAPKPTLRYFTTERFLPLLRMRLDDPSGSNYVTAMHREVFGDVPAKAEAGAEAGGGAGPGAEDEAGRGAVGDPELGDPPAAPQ
How it was run: (§1)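 Cytosolic fraction from placenta served as the enzyme source, incubated with tritiated E1 (500 nM final), NADH cofactor and test compound. E1 and E2 were separated by HPLC and the labeled species quantified. Mean of three determinations.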

[3] = biological target: T3, 17-beta-hydroxysteroid dehydrogenase type 2 (Homo sapiens, UniProt P37059); experiment: Inhibition of human placental 17beta-HSD2 microsomal fraction using tritiated estradiol as substrate assessed as formation of estrone by HPLC analysis
T3 sequence (P37059 whole entry): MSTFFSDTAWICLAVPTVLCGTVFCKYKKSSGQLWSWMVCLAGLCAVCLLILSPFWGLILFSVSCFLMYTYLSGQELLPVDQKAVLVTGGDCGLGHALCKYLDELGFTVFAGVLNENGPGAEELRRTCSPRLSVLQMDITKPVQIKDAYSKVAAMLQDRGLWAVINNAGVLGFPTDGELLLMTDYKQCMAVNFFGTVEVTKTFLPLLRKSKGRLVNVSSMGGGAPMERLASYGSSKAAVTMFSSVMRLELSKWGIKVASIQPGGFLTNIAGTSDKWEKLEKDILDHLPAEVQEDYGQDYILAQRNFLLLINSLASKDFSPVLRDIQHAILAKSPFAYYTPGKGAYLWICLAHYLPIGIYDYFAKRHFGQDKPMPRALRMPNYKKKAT
How it was run: (§2)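 Placental microsomes were incubated with tritiated E2 (500 nM final) plus NAD⁺ cofactor and test compound. Labeled E2 and E1 were separated by HPLC and quantified. Mean of three determinations, standard deviation below 20%.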

[4] = biological target: T4, 17-beta-hydroxysteroid dehydrogenase type 2 (Homo sapiens) (UniProt P37059); experiment: Inhibition of human placental 17beta-HSD2 microsomal fraction using tritiated estradiol as substrate assessed as formation of estrone at 1 uM by HPLC analysis relative to control; how it was run: as §2
T4 sequence (whole entry): T3 sequence (P37059 whole entry)

[5] = biological target: T5, 17-beta-hydroxysteroid dehydrogenase type 1 (Homo sapiens, UniProt P14061); experiment: Inhibition of human placental 17beta-HSD1 cytosolic fraction using tritiated estrone as substrate assessed as formation of estradiol by HPLC analysis; how it was run: as §1
T5 sequence (P14061 whole entry): T2 sequence (whole entry)

[6] = biological target: T6, Estrogen receptor (Homo sapiens) (UniProt P03372); experiment: Displacement of [3H]-estradiol from recombinant human estrogen receptor-alpha by liquid scintillation counting analysis relative to estradiol
T6 sequence (whole entry): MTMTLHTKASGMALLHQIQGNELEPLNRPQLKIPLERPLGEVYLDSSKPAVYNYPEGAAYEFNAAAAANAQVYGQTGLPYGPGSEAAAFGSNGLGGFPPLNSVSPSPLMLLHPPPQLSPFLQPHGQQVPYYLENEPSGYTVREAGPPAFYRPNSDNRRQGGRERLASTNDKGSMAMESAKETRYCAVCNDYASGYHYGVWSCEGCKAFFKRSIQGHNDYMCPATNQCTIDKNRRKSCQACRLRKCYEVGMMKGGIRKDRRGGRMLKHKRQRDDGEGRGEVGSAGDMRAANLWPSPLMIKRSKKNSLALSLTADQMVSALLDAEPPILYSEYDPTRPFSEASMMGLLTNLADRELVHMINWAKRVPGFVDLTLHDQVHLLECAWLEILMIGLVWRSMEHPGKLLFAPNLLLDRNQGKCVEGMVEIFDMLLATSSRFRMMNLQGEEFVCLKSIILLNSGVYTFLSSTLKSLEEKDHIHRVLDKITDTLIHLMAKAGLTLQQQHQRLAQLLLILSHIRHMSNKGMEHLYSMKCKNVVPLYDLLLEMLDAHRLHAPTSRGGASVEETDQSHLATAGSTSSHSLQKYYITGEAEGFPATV
How it was run: (§3)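 Competitive binding with [³H]-E2; compounds in DMSO at 5% final. Non-specific binding was set with unlabeled E2 at 100-fold the tracer: 300 nM for ERα, 1000 nM for ERβ. Bound complexes were captured on hydroxyapatite and counted by liquid scintillation. Concentrations displacing 50% were read from sigmoidal curves, with E2 run in each experiment. RBA[%] = IC50(E2)/IC50(compound) × 100.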

[7] = biological target: Estrogen receptor beta (Homo sapiens) (UniProt Q92731); experiment: Displacement of [3H]-estradiol from recombinant human estrogen receptor-beta by liquid scintillation counting analysis relative to estradiol; how it was run: as §3
Sequence of Estrogen receptor beta (Homo sapiens) (Q92731 whole entry): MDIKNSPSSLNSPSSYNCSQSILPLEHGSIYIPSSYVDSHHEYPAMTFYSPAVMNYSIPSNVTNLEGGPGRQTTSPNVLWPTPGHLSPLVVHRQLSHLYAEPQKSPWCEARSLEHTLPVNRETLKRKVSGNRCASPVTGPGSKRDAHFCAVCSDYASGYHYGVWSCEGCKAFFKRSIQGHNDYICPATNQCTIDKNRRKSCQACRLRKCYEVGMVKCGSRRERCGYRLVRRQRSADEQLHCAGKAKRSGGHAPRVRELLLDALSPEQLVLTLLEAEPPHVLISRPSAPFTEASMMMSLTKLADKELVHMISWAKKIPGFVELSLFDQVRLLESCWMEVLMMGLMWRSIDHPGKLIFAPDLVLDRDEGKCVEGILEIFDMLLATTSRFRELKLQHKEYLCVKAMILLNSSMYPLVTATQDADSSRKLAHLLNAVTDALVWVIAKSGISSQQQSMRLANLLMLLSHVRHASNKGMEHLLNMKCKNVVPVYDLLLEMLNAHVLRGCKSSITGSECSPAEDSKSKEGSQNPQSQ

Structure (SMILES)	inhibition [1]	Ratio IC50 (Homo sapiens)	inhibition [2]	IC50 [3]	inhibition [4]	IC50 [5]	RBA [6]	RBA [7]
CN(Cc1cccc(O)c1)C(=O)c1ccc(-c2cccc(O)c2)s1	16%	14	–	–	–	–	–	–
COc1cccc(-c2ccc(C(=O)N(C)Cc3cccc(O)c3)s2)c1F	–	73	inactive	–	–	–	–	–
CC(C)(C(=O)c1ccc(-c2cccc(O)c2)s1)c1cccc(O)c1	42%	1	54%	357 nM	73%	336 nM	–	–
Cc1cc(-c2cccc(O)c2)sc1-c1cccc(O)c1	inactive	2	–	–	–	–	–	–
COc1cccc(-c2csc(C(=O)N(C)c3cccc(OC)c3)c2)c1	–	–	–	–	–	–	< 0.1%	< 0.1%
CN(C(=O)c1cc(-c2cccc(O)c2)sc1-c1cccc(O)c1)c1cccc(O)c1	42%	7	29%	362 nM	74%	2490 nM	–	–
COc1cccc(CN(C)C(=O)c2ccc(-c3cccc(OC)c3)s2)c1	26%	> 250	inactive	–	–	> 10000 nM	–	–
COc1cccc(CC(=O)c2ccc(-c3cccc(OC)c3)s2)c1	12%	–	inactive	–	17%	–	–	–
O=C(Cc1cccc(O)c1)c1ccc(-c2cccc(O)c2)s1	inactive	–	43%	–	37%	–	–	–
Oc1cccc(-c2cc(-c3cccc(O)c3)c(-c3cccc(O)c3)s2)c1	inactive	2	–	–	–	–	< 0.1%	< 0.1%
